Reference: the EternaBench riboswitch data

Columns and labels:
MS2 coat protein [1] = assay: apparent Kd, MS2 coat protein; higher = weaker binding; RNA-MaP array; tryptophan 2.4 mM where present
Method in brief: (§1)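 Designs were transcribed by stalled E. coli RNA polymerase on Illumina sequencing-chip clusters. They were titrated with SNAP-549-labelled MS2 coat protein from 0.7 or 1.5 nM, doubling to 3 µM, without and then with constant ligand. Buffer: 100 mM Tris-HCl pH 7.5, 80 mM KCl, 4 mM MgCl2, BSA, DTT, yeast tRNA, Tween-20. Green signal was normalised to red-channel RNA signal and control-cluster median Fmax. Apparent Kd is the median of filtered per-cluster binding-curve fits.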

MS2 coat protein [2] = assay: apparent Kd, MS2 coat protein; higher = weaker binding; RNA-MaP array; theophylline 2 mM where present
Method in brief: as §1

[3] = designed as: OFF switch for tryptophan, no ligand
[4] = ligand present: tryptophan, designed as: OFF switch for tryptophan
[5] = designed as: ON switch for tryptophan, no ligand
[6] = ligand present: tryptophan, designed as: ON switch for tryptophan
[7] = designed as: OFF switch for theophylline, no ligand
[8] = ligand present: theophylline, designed as: OFF switch for theophylline
[9] = designed as: ON switch for theophylline, no ligand
[10] = ligand present: theophylline, designed as: ON switch for theophylline

Sequence | apparent Kd (MS2 coat protein [1]; [3]) [nM] | apparent Kd (MS2 coat protein [1]; [4]) [nM] | apparent Kd (MS2 coat protein [1]; [5]) [nM] | apparent Kd (MS2 coat protein [1]; [6]) [nM] | further results
AAUGAGUGGUGGUCAAGUGAUCCUCAUGAACGAGGACCGGUACGGCCGCCACUCGAUAACAUGAGGAUCACCCAUGUAAUAAUAA | 16.5 | 14.8 |  |  | 
AAUGGCCGUACCGGAAGGGUGAUCCUCAAACGAGGACCGGUACGGCCGCCACUCGAUAACAUGAGGAUCACCCAUGUAAUACAUA | 366 | 318 |  |  | 
AAUGUCGGAUCGGCCGCCACUGGUUGGCCCUGUGUACAUGAGGAUCACCCAUGUCCAUCCCAAACCAGGACCGGGAUCUUUAUGU |  |  | 36.1 | 13 | 
ACAUGAGGAUCACCCAUGUGCAUCACCCGACGAGGACCGGUACGGCCGCCACUCGGGUAUAUAUUUGCAUCGGGUGAUUUUACGU |  |  | 19.6 | 14.9 | 
ACAUGAGGAUCACCCAUGUGUGUAAGUCCUCGAGGACCGGUACGGCCGCCACUCGAACGAGUGUAACAUACUUGUUACAAGUAUG |  |  | 24 | 24.4 | 
ACAUGAGGAUCACCCAUGUUUGAUGUUCCUCGAGGACCGGUACGGCCGCCACUCGAACGAGUGGCGCGCGAGCGCGCGCUCGCGC |  |  | 12.2 | 12.7 | 
ACAUUGCGCUCGGCCGCCACUGGCUAUAGAUUUAUAGCAUUAAUGAACAUGAGGAUCACCCAUGUCAGGACCGGGAGCGAACCAU |  |  | 12.7 | 14.5 | 
ACUACGAAGACGGCCGCCACUGAUAUUCGUAGAUCCAUCAAUACAUGAGGAUCACCCAUGUAUAUCAGGACCGGGUCAAGAUGGU | 22.6 | 47.2 |  |  | 
AGCACGGUGAUGGUAGCCGGACGCUAGGUACGAGGACCGGUACGGCCGCCACUCGAAGUCCUACGACAUGAGGAUCACCCAUGUA |  |  | 53.5 | 40.5 | 
AGCACUGUGGCGGCCGCCACUACAUAUAGGGUGGUCAGGCCCAUAAUACAUGAGGAUCACCCAUGUAGGACCGGGCCUCAGUGCA | 15 | 14.8 |  |  | 
AGUAAUAAUAUAAAUAAUAUUAGGUCAUGGCGAGGACCGGUACGGCCGCCACUCGGUUACAUGAGGAUCACCCAUGUCCCGCUUA | 30.5 | 34.6 |  |  | 
AGUUCCAGGUCGGCCGCCACUGGCAUGGCCGGUCCUCGGACUUACAUGAGGAUCACCCAUGUGAACAGGACCGGGACCGCAUGGG | 38.3 | 48.2 |  |  | 
AUAAUAAUCCUCAUGUAAGGUCCUCGAUAACGAGGACCGGUACGGCCGCCACUCGAACAUGAGGAUCACCCAUGUACGAGGACCA |  |  | 42.5 | 32.6 | 
AUAUAUACAUGAGGAUCACCCAUGUUAUUACGAGGACCGGUACGGCCGCCACUCGAUAGAGUAGAAGUAAAUUGUAAUUCAUGUU | 12.4 | 12.6 |  |  | 
AUCAUAAUAGACUCGUUUGAUUAUAUGGAACGAGGACCGGUACGGCCGCCACUCGUGAUUUACAUGAGGAUCACCCAUGUUAGCA | 15.7 | 13.9 |  |  | 
CUACAUUUGUAGAAACCGGUCAACAUUAUUCGAGGACCGGUACGGCCGCCACUCGUAUAUUUUUAUACAUGAGGAUCACCCAUGU |  |  | 12 | 11.4 | 
CUUGACAUGAGGAUCACCCAUGUUGGUAAACGAGGACCGGUACGGCCGCCACUCGGUUACGUGUAGUACCGGUAAGAUCCAGGGU |  |  | 29.3 | 27.1 | 
GACGAUAUGAUACGUCAGCAAUCCUCGAAACGAGGACCGGUACGGCCGCCACUCGAGUGAUACACAUGAGGAUCACCCAUGUACC | 39.3 | 53.2 |  |  | 
GCAUCCUAGUCGGCCGCCACUGCAAUUGUAAUACUGCUACAUGAACAUGAGGAUCACCCAUGUAGCAGGACCGGGACUAGGAUGC |  |  | 164 | 27 | 
GCAUCCUAGUCGGCCGCCACUGGUAUCAACACCUUCACCCGUGUGCACAUGAGGAUCACCCAUGUUAGGACCGGGACUAGGAUGC |  |  | 8.4 | 8.5 | 
GCGACCCUGAGAUCCUACGUAACGUGAACACGAGGACCGGUACGGCCGCCACUCGAGAGAACAUGAGGAUCACCCAUGUCUGAGC | 32.9 | 88.5 |  |  | 
GGAAAAGAAAGAAAAGAAAUCCCUCCCUCCCGAGGACCGGUACGGCCGCCACUCGCCCUCCCUCCCACAUGAGGAUCACCCAUGU | 23.5 | 23.4 |  |  | 

Sequence | apparent Kd (MS2 coat protein [1]; [3]) [nM] | apparent Kd (MS2 coat protein [1]; [4]) [nM] | apparent Kd (MS2 coat protein [1]; [5]) [nM] | apparent Kd (MS2 coat protein [1]; [6]) [nM] | further results
GGAUAGGACACGGCCGCCACUGCCUAGGAUACUAGAAACAUUUCCUCACAUGAGGAUCACCCAUGUAGGACCGGGUGUCCUAUCG | 134 | 267 |  |  | 
GGAUAGGACACGGCCGCCACUGCGGCUAGAUACUAGCACAUUUCCUCACAUGAGGAUCACCCAUGUAGGACCGGGUGUCCUAUCG | 95.7 | 132 |  |  | 
GGAUUCAACUCGGCCGCCACUGGUGAUCCUAAUGUACAUGAGGAUCACCCAUGUACAUGAGAAUAUAGGACCGGGAGAUAAGUUA |  |  | 29 | 24.2 | 
GUCCAAAGGUCGGCCGCCACUGUAGGAUGUGUUCUUUCACAUGAGGAUCACCCAUGUUGUUAUUAUAGGACCGGGAUUGUAGGAC | 20.5 | 18.5 |  |  | 
GUGUGGAGCUCGGCCGCCACUCAAACAUGAGGAUCACCCAUGUAAAACAUGAGGAUCACCCAUGUGAGGACCGGGAGAAACACGA | 338 | 404 |  |  | 
GUUAUAUACUCGGCCGCCACUGAGAGAGUCAUGUAAACAUGAGGAUCACCCAUGUAAUAUAUAUACAGGACCGGGAGUAUGGUAA | 14.3 | 13.5 |  |  | 
UAAUCAGUGCCGGUUCUCGGAUCCUCAUGUCGAGGACCGGUACGGCCGCCACUCGAAACAUGAGGAUCACCCAUGUAAUAAUAAU | 89.6 | 65.8 |  |  | 
UACUUGCUGACGGCCGCCACUAGAACAUGAGGAUCACCCAUGUAGGUCCUAGAUUCCUCAUGAACUAGGACCGGGUCAGCAAGAU | 52.6 | 12.4 |  |  | 
UACUUGCUGACGGCCGCCACUAGAACAUGAGGAUCACCCAUGUAUGGCGGCCGUCAUGGGUGGACUAGGACCGGGUCAGCAAGAU | 9.84 | 13.6 |  |  | 
UAUAUAUAUCACUAACUGUUGUGGACGUCUCGAGGACCGGUACGGCCGCCACUCGGGCGGCCUCACAUGAGGAUCACCCAUGUCC | 125 | 110 |  |  | 
UCGCCCGGGUCGGCCGCCACUGCGGUGAUGUGACAUGAGGAUCACCCAUGUUGUCAUGUGGCACAUAGGACCGGGACCCGGGCGA | 30.5 | 29.9 |  |  | 
UCGGGCAGAGCGGCCGCCACUGUAUGGCGUGCGGAUGACGGAACAUGAGGAUCACCCAUGUUGUUUAGGACCGGGCUUGCCGCGA | 11.2 | 13.2 |  |  | 
UCGUAUGCGGCGGCCGCCACUCGCGGAUAACGAGAGCUUAACAUGAGGAUCACCCAUGUGUCAUGGAGGACCGGGCCCAUUCACA |  |  | 29.2 | 31.4 | 
UGACAUUGCUGCGAUACCAGACAUGAGGAUCACCCAUGUACCAAGGUAAGAAAAUAACAUGUCCCUUGGCAGCGCAGCAAUGUCU |  |  |  |  | apparent Kd (MS2 coat protein [2]; [7]): 14.9 nM; apparent Kd (MS2 coat protein [2]; [8]): 284 nM
UGGAAAGCACAUGAGGAUCACCCAUGUGAUACCAGCUGAAACUAAGGCCCUUGGCAGCACAUGGUACCAACCCUUUGGUAGUCCA |  |  |  |  | apparent Kd (MS2 coat protein [2]; [7]): 11.9 nM; apparent Kd (MS2 coat protein [2]; [8]): 50.5 nM
UGUCAUGGAAACAUGACAGGUUCUACCGGUCGAGGACCGGUACGGCCGCCACUCGAUUGGUGGCACAUGAGGAUCACCCAUGUUA |  |  | 25.2 | 25.2 | 
UUAAGAGGAUAUCAAAUUUGAUUUUGUGAUACCAGAAUAAUUUUAUUCCCUUGGCAGCAUGACAUGAGGAUCACCCAUGUGUCUU |  |  |  |  | apparent Kd (MS2 coat protein [2]; [9]): 37 nM; apparent Kd (MS2 coat protein [2]; [10]): 30 nM
UUAGAUAUGACGGAUACCAGCGUGUUGUAGAACAUGAGGAUCACCCAUGUAGUGAUCGUGCGCCCUUGGCAGCUGGUAUGUUUGG |  |  |  |  | apparent Kd (MS2 coat protein [2]; [9]): 250 nM; apparent Kd (MS2 coat protein [2]; [10]): 898 nM
UUCUACAUGAGGAUCACCCAUGUGGGUGAUACCAGCACUUUUUGGUGCCCUUGGCAGCACAUGAGAAUGCCGUAAAAUCGGCGAU |  |  |  |  | apparent Kd (MS2 coat protein [2]; [9]): 334 nM; apparent Kd (MS2 coat protein [2]; [10]): 500 nM
UUCUGGUCCCGUGAUACCAGAGACAUGAGGAUCACCCAUGUACAUGAGGAUCACCCAUGUUUCCCUUGGCAGCACUGUAGGGAGC |  |  |  |  | apparent Kd (MS2 coat protein [2]; [7]): 196 nM; apparent Kd (MS2 coat protein [2]; [8]): 1220 nM
UUCUUUAAGUCGGCCGCCACUGAAACAUGAGGAUCACCCAUGUAUAUUUGUGUAAAGGUGGAUUACAGGACCGGGACUAUAGUAA | 12 | 12 |  |  | 
